KCNK3 block = human KCNK3 channel inhibition, primary screen. O14649. CHO-KCNK3 thallium flux, FluxOR fluorescence; hits give low values. B-score at 10 µM. 340,000 tested, 0.84% active;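 active = B-score under library mean minus 4 SD, starting fluorescence ratio at most library mean plus 5 SD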;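 note: more negative B-score means stronger inhibition of thallium flux through KCNK3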
hERG protect = compounds protecting human hERG from proarrhythmic drug block. activation (rescue from dofetilide block), less the hit threshold, % at 10 µM. 310,000 tested, 0.51% active. Q12809. CHO-hERG, FluxOR thallium flux, dofetilide IC70 present;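 active = activation above the mean of controls blocked by dofetilide plus 5 SD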;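 note: thallium influx through hERG after potassium depolarization seen as dye fluorescence rise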
KCNQ1 block = blocks the human KCNQ1 potassium channel; P51787; CHO-K1 KCNQ1, FluxOR thallium flux fluorescence; hits give high values; B-score at 10 µM; 310,000 tested, 1.3% active; AID 2642;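 active = compounds whose thallium flux B-score, printed positive for inhibition, exceeds three library SD while starting fluorescence stays within three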;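 note: channel opened by potassium depolarization with thallium stimulus after 20 min compound exposure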
KCNK9 block = blocks the human KCNK9 two-pore domain potassium channel; HEK293 KCNK9, FluxOR thallium flux fluorescence; hits give low values; 310,000 tested, 1.2% active; Q9NPC2; B-score at 10 µM;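 active = ratio B-score over 3 SD below the library mean, with starting fluorescence within 5 SD of its mean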;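 note: negative B-score means less thallium flux so channel inhibition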
KCNQ1 pot = potentiates or activates the human KCNQ1 potassium channel. P51787. CHO-K1 KCNQ1, thallium flux FluxOR fluorescence; hits give high values. B-score at 10 µM. 310,000 tested, 0.35% active. AID 2648;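 active = fluorescence ratio B-score, a plate-corrected score, at least three library SD, with initial intensity B-score within 5 SD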
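System: Stable KCNQ1 CHO-K1 line | Incubation: 90 min dye loading and 20 min compound exposure, both at room temperature | Measure: Ratio B score | Medium: Assay buffer for compound exposure, DMSO matched across wells | Compound dosing: Single-concentration screen | Probe or stimulus: K+/Tl+ depolarizing stimulus | Measured by: Kinetic FluxOR fluorescence, 10 s baseline plus 110 s post-stimulus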
Kir21 inh = blocks the mouse Kir2.1 inward-rectifier potassium channel; HEK293-Kir2.1, FluxOR thallium flux fluorescence; hits give low values; B-score at 10 µM; 310,000 tested, 0.85% active; P35561; AID 1672;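 active = fluorescence ratio B-score at or below minus 3 SD of library scores, with starting-brightness B-score within 2 SD, cut at about -4.2 in these data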;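 note: channel flux triggered by added potassium and thallium sulfate stimulus; B-score of peak minus minimum fluorescence over baseline after thallium stimulus; more negative B-score means stronger Kir2.1 block with less thallium influx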
KCNK9 inh conf = human KCNK9 inhibitor confirmation | HEK293 KCNK9 cells, FluxOR thallium flux fluorescence | inhibition, % at 10 µM | 4,900 tested, 43% active | shares compounds with KCNK9 block | AID 492992;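 active = thallium signal inhibited by more than 5 SD of the compound-free buffer control wells, on both duplicate plates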;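 note: 0% = assay buffer control wells without compound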
Kir2-1 spec = mouse Kir2.1 off-target activity of KCNK9 modulators; shares compounds with KCNK9 block; Kir2.1 cells, FluxOR thallium flux fluorescence; inhibition, % at 10 µM; 4,900 tested, 4% active; AID 492993;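 active = thallium signal drop more than 5 SD beyond the mean of the no-compound control wells, seen in both duplicate plates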;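 note: signal is fluorescence rise after thallium addition divided by baseline fluorescence; plate controls were assay buffer only for no effect and full block by chlorpromazine control for full effect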
KCNK9 uninduced = second check of KCNK9 modulator effects in non-induced HEK293 cells; shares compounds with KCNK9 block; 4,900 tested, 40% active; FluxOR thallium flux; inhibition, % at 10 µM;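 active = thallium signal drop beyond 5 SD of the untreated control mean, on both duplicate plates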;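 note: plate controls were buffer only IC0 wells for no effect and SID17386958 at its maximal inhibitory level for full effect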
The depositor's hits bear a star; i = inactive; . = no result shown. Sampled rows, rich in hits. Any-hit rate of the full collection: about 3.7%.

SMILES	KCNK3 block	hERG protect	KCNQ1 block	KCNK9 block	KCNQ1 pot	Kir21 inh	KCNK9 inh conf	Kir2-1 spec	KCNK9 uninduced
N#Cc1ccc(-c2ccc3c(c2)OCO3)nc1SCC(=O)OCc1ccccc1	i	-8	i	-10*	i	0.5	i	i	27%*
CCc1nc(SCC(=O)Nc2cc(C)on2)c2c(=O)n(C)c(=O)n(C)c2n1	i	-9	i	i	i	0.31	.	.	.
COc1ccccc1NC(=S)NC(=O)c1c(-c2ccccc2Cl)noc1C	i	-7	i	i	i	-0.18	i	i	i
O=C(c1cc(COc2ccc(F)cc2F)on1)N1CCCC(c2ccccc2)C1 (stereo not given)	i	-8	i	i	i	0.3	i	i	36%*
CCN1C[C@@H]2[C@@H]3C(=O)N(C)C(=O)[C@@H]3[C@](Cc3ccccc3)(C1=O)N2C(=O)c1ccc(C(C)(C)C)cc1	i	.	.	.	.	.	.	.	.
O=C(NCCSc1c[nH]c2ccccc12)c1ccco1	i	-4	i	i	i	0.97	.	.	.
CCOc1ccccc1N1CCN(C/C=C/c2ccc(N(C)C)cc2)CC1	i	-9	i	i	i	-1.9	i	i	i
O=C(O)C1CCN(C(=O)COc2ccc3c(c2)oc(=O)c2ccccc23)CC1	i	-8	i	i	i	-2.3	.	.	.
CCN(CC)c1ccc(/C=N/N2CCN(Cc3ccccc3Cl)CC2)cc1	i	-9	6*	i	i	-0.71	i	i	i
COc1cc(/C=N/OCC(=O)NC23CC4CC(CC(C4)C2)C3)ccc1OCc1ccccc1	i	-5	i	i	i	-1.1	i	i	26%*
COc1ccc(OC)c(Nc2ncnc3sccc23)c1	i	-4	i	i	i	-0.57	.	.	.
O=C(Cc1c(O)c2ccccc2oc1=O)c1ccc(C(F)(F)F)cc1	i	-4	i	i	i	-0.9	.	.	.
CSc1cnn(Cc2ccccc2)c(=O)c1SCc1ccccc1	i	-6	i	i	i	-4.6*	i	40%*	44%*
CC(Sc1nc2ccccc2c(=O)n1CCc1ccc(S(N)(=O)=O)cc1)C(=O)NC(N)=O (stereo not given)	i	-6	i	i	i	-0.11	.	.	.
COc1ccc(CCN2CC(C(=O)N(C)CC(=O)Nc3ccc(F)c(F)c3F)CC2=O)cc1OC (stereo not given)	i	.	.	.	.	.	.	.	.
N#Cc1ccc(CC(=O)c2ccccc2)[nH]c1=O	i	.	.	.	.	.	.	.	.
O=C1CCN(CCc2ccccc2)CCN1CCSc1ccc(Br)cc1	i	-22	i	i	i	-0.32	i	i	i
CCN1CCCc2cc(CN(CCN3CCOCC3)C(=O)Nc3ccc(C)c(C)c3)ccc21	i	-12	i	i	i	-0.16	i	i	i
Nc1c(S(=O)(=O)c2cccs2)c2nc3ccccc3nc2n1Cc1ccc2c(c1)OCO2	i	-3	i	-12*	i	-0.74	32%*	i	40%*
CCN(CC)S(=O)(=O)c1ccc(N2CC(C(=O)N3Cc4ccccc4CC3C(N)=O)CC2=O)cc1 (stereo not given)	i	.	.	.	.	.	.	.	.
CCn1c(SCC(=O)N/N=C/C(C)=C\c2ccco2)nnc1-c1ccccc1	i	-8	i	i	i	-0.77	i	i	i
CC(C)CCNC(=O)c1sc2ccc(S(=O)(=O)N3CCCCC3)cc2c1N	i	-5	i	i	i	-1.1	.	.	.
